The inhibition is the change of the read-out against control, counted positive when it falls.

Test [1] deals with T1, Glucocorticoid receptor (Homo sapiens) (UniProt P04150).
T1 sequence (whole entry): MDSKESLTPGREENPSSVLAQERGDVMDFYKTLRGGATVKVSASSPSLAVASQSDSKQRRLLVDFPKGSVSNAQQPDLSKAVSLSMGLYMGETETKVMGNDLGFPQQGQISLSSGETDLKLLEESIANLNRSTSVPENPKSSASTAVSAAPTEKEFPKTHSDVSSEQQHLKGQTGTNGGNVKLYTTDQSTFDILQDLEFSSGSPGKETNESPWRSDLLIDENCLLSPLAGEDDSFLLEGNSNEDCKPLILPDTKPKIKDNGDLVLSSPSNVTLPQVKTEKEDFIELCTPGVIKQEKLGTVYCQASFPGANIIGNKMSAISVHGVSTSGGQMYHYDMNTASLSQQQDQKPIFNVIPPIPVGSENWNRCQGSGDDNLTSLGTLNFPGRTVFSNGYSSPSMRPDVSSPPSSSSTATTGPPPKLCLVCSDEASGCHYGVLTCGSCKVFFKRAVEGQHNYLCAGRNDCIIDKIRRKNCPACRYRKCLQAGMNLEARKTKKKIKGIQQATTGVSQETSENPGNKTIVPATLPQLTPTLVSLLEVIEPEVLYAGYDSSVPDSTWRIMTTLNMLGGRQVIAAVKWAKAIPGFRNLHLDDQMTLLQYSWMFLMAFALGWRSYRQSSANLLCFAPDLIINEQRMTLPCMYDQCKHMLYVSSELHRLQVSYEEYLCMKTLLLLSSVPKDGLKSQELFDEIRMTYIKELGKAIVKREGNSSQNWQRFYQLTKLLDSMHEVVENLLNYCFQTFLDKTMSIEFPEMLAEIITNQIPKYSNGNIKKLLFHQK
In words: Displacement of [3H]-dexamethasone from GR receptor in human IM-9 cytosolic extracts at 60 nM preincubated for 6 hrs followed by washout and second incubation with [3H]-dexamethasone for 2 hrs relative to control. Summed up:
(§1)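 IM-9 cytosol (240 µg/assay) preincubated 6 h with ligand (100 nM, or 60 nM for cortisol). Unbound ligand was stripped with activated charcoal and centrifugation, then 3 nM [3H]-dexamethasone was added. Binding was read after 1, 2, 3, 4, 16 or 24 h of second incubation as % inhibition of control specific binding, in duplicate.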

Test [2] concerns the target T1, Glucocorticoid receptor (Homo sapiens). In words: Displacement of [3H]-dexamethasone from GR receptor in human IM-9 cytosolic extracts at 60 nM preincubated for 6 hrs followed by [3H]-dexamethasone addition relative to control. (In general: In a radioligand displacement assay an active substance lowers the binding of a labelled ligand.)
Test [3] shares this target. In words: Displacement of [3H]-dexamethasone from GR receptor in human IM-9 cytosolic extracts at 60 nM preincubated for 6 hrs followed by washout and second incubation with [3H]-dexamethasone for 4 hrs relative to control. Summed up:
as §1

For test [4] the target is unchanged. Nature of the test: Displacement of [3H]-dexamethasone from GR receptor in human IM-9 cytosolic extracts at 60 nM preincubated for 6 hrs followed by washout and second incubation with [3H]-dexamethasone for 24 hrs relative to control. Summed up:
as §1

Test [5] shares this target. Nature of the test: Displacement of [3H]-dexamethasone from GR receptor in human IM-9 cytosolic extracts at 60 nM preincubated for 6 hrs followed by washout and second incubation with [3H]-dexamethasone for 16 hrs relative to control. A digest of the protocol: as §1
The target is the same in test [6]. Nature of the test: Displacement of [3H]-dexamethasone from GR receptor in human IM-9 cytosolic extracts using buffer solution without beta-mercaptoethanol at 60 nM preincubated for 6 hrs followed by washout and second incubation with [3H]-dexamethasone for 24 hrs relative to control. A digest of the protocol:
(§2)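 Repeat of the wash-out protocol in buffers free of β-mercaptoethanol, with a second batch of dexamethasone mesylate. IM-9 cytosol (240 µg/assay) preincubated 6 h at 100 nM (cortisol 60 nM), charcoal-stripped and centrifuged, then given 3 nM [3H]-dexamethasone. Binding was read before wash-out or at 1–24 h as % inhibition of control, in duplicate.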

For test [7] the target is unchanged. In words: Displacement of [3H]-dexamethasone from GR receptor in human IM-9 cytosolic extracts using buffer solution without beta-mercaptoethanol at 60 nM preincubated for 6 hrs followed by washout and second incubation with [3H]-dexamethasone for 16 hrs relative to control. A digest of the protocol:
as §2

For test [8] the target is unchanged. Nature of the test: Displacement of [3H]-dexamethasone from GR receptor in human IM-9 cytosolic extracts at 60 nM preincubated for 6 hrs followed by washout and second incubation with [3H]-dexamethasone for 3 hrs relative to control. Summed up:
as §1

Test [9] has the same target. Nature of the test: Displacement of [3H]-dexamethasone from GR receptor in human IM-9 cytosolic extracts using buffer solution without beta-mercaptoethanol at 60 nM preincubated for 6 hrs followed by [3H]-dexamethasone addition relative to control. A digest of the protocol: as §2
For test [10] the target is unchanged. In words: Displacement of [3H]-dexamethasone from GR receptor in human IM-9 cytosolic extracts at 60 nM preincubated for 6 hrs followed by washout and second incubation with [3H]-dexamethasone for 1 hr relative to control. Summed up:
as §1

The target is the same in test [11]. Nature of the test: Displacement of [3H]-dexamethasone from GR receptor in human IM-9 cytosolic extracts using buffer solution without beta-mercaptoethanol at 100 nM preincubated for 6 hrs followed by washout and second incubation with [3H]-dexamethasone for 4 hrs relative to control. A digest of the protocol: as §2
Test [12] shares this target. In words: Displacement of [3H]-dexamethasone from human GR receptor at 1 uM relative to control. A digest of the protocol: (§3)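 Human GR radioligand binding with soluble receptor from IM-9 cells and 1.5 nM [3H]-dexamethasone, with test ligand at 1 µM or 0.1 µM. Specific binding reported as % inhibition of control, in duplicate.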
For test [13] the target is unchanged. In words: Displacement of [3H]-dexamethasone from GR receptor in human IM-9 cytosolic extracts using buffer solution without beta-mercaptoethanol at 100 nM preincubated for 6 hrs followed by washout and second incubation with [3H]-dexamethasone for 3 hrs relative to control. Summed up: as §2
The target is the same in test [14]. Nature of the test: Displacement of [3H]-dexamethasone from GR receptor in human IM-9 cytosolic extracts using buffer solution without beta-mercaptoethanol at 100 nM preincubated for 6 hrs followed by washout and second incubation with [3H]-dexamethasone for 24 hrs relative to control. A digest of the protocol:
as §2

Test [15] has the same target. In words: Displacement of [3H]-dexamethasone from GR receptor in human IM-9 cytosolic extracts at 100 nM preincubated for 6 hrs followed by washout and second incubation with [3H]-dexamethasone for 1 hr relative to control. Summed up:
as §1

Test [16] has the same target. In words: Displacement of [3H]-dexamethasone from GR receptor in human IM-9 cytosolic extracts using buffer solution without beta-mercaptoethanol at 100 nM preincubated for 6 hrs followed by [3H]-dexamethasone addition relative to control. A digest of the protocol:
as §2

Test [17] has the same target. In words: Displacement of [3H]-dexamethasone from human GR receptor at 0.1 uM relative to control. A digest of the protocol:
as §3

The target is the same in test [18]. In words: Displacement of [3H]-dexamethasone from GR receptor in human IM-9 cytosolic extracts at 100 nM preincubated for 6 hrs followed by washout and second incubation with [3H]-dexamethasone for 24 hrs relative to control. A digest of the protocol: as §1
The target is the same in test [19]. In words: Displacement of [3H]-dexamethasone from GR receptor in human IM-9 cytosolic extracts at 100 nM preincubated for 6 hrs followed by [3H]-dexamethasone addition relative to control.
For test [20] the target is unchanged. Nature of the test: Displacement of [3H]-dexamethasone from GR receptor in human IM-9 cytosolic extracts using buffer solution without beta-mercaptoethanol at 100 nM preincubated for 6 hrs followed by washout and second incubation with [3H]-dexamethasone for 2 hrs relative to control. A digest of the protocol: as §2
For test [21] the target is unchanged. In words: Displacement of [3H]-dexamethasone from GR receptor in human IM-9 cytosolic extracts at 100 nM preincubated for 6 hrs followed by washout and second incubation with [3H]-dexamethasone for 16 hrs relative to control. A digest of the protocol: as §1
Test [22] has the same target. In words: Displacement of [3H]-dexamethasone from GR receptor in human IM-9 cytosolic extracts using buffer solution without beta-mercaptoethanol at 100 nM preincubated for 6 hrs followed by washout and second incubation with [3H]-dexamethasone for 1 hr relative to control. Summed up: as §2
Test [23] shares this target. Nature of the test: Displacement of [3H]-dexamethasone from GR receptor in human IM-9 cytosolic extracts using buffer solution without beta-mercaptoethanol at 100 nM preincubated for 6 hrs followed by washout and second incubation with [3H]-dexamethasone for 16 hrs relative to control. Summed up:
as §2

Test [24] has the same target. In words: Displacement of [3H]-dexamethasone from GR receptor in human IM-9 cytosolic extracts at 100 nM preincubated for 6 hrs followed by washout and second incubation with [3H]-dexamethasone for 3 hrs relative to control. Summed up:
as §1

Test [25] has the same target. In words: Displacement of [3H]-dexamethasone from GR receptor in human IM-9 cytosolic extracts at 100 nM preincubated for 6 hrs followed by washout and second incubation with [3H]-dexamethasone for 2 hrs relative to control. Summed up: as §1
For test [26] the target is unchanged. Nature of the test: Displacement of [3H]-dexamethasone from GR receptor in human IM-9 cytosolic extracts at 100 nM preincubated for 6 hrs followed by washout and second incubation with [3H]-dexamethasone for 4 hrs relative to control. A digest of the protocol: as §1

For the compound `C[C@]12CCC(=O)C=C1CC[C@@H]1[C@@H]2[C@@H](O)C[C@@]2(C)[C@H]1CC[C@]2(O)C(=O)CO`, the inhibition was 6% in test [1]; 69% in test [2]; -1% in test [3]; 12% in test [4]; 5% in [5]; -8% in test [6]. For the same compound, the inhibition in test [7] amounted to 16%; in [8] it was 4%; in [9] it was 69%; in test [10], 3%.
For `CCN(CC(O)(CNC(=O)c1cnn(-c2ccc(F)cc2)c1N)C(F)(F)F)C(=O)c1c(Cl)ccc(NC(=O)CCl)c1Cl` (configuration not stated), the inhibition is 0% in test [11]; 92% in test [12]; -6% in [13]; 8% in test [14]; -4% in test [15]; 78% in test [16]. In addition, the inhibition in test [17] was 78%; in test [18], 2%; in [19], 78%; in [20], -8%; in test [21] it was 1%; in test [22] it was -1%. Further, the inhibition in [23] was determined as 37%.
`C=CC(=O)Nc1ccc(Cl)c(C(=O)N(CC)CC(O)(CNC(=O)c2cnn(-c3ccc(F)cc3)c2N)C(F)(F)F)c1Cl` (configuration not stated): the inhibition is -10% in [11]; 96% in test [12]; -2% in [14]; 24% in [24]; 17% in test [25]; 21% in test [15]. Further, the inhibition was 74% in test [16]; 74% in [17]; 74% in [19]; 31% in test [21]; 6% in test [26]; -5% in test [23].
With `C[C@@H]1C[C@H]2[C@@H]3CCC4=CC(=O)C=C[C@]4(C)[C@@]3(F)[C@@H](O)C[C@]2(C)[C@@]1(O)C(=O)COS(C)(=O)=O`, the inhibition was 3% in test [11]; -2% in test [13]; 13% in test [14]; 7% in [24]; 3% in test [25]; 7% in [15]. Besides, the inhibition was 93% in test [16]; 23% in test [18]; 93% in test [19]; 13% in test [21]; 3% in test [22]; 46% in test [23].

(Values after ChEMBL document CHEMBL3853336, “Novel selective glucocorticoid receptor agonists (SEGRAs) with a covalent warhead for long-lasting inhibition” (Bioorg Med Chem Lett, 2016).)
